These results are taken from ChEMBL document CHEMBL6134900 (J Med Chem, 2025).

This test concerns NCI-H2030. The test is described as follows: Antitumor activity against human NCI-H2030 cells harboring KRAS G12C mutant/SMARCA4 mutant assessed as cell growth inhibition incubated for 7 days by Incucyte S3 analysis. Conditions: time 7.0 day; call rule not given here. It is filed as functional, cell-based. In a few lines:
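H2030 cells plated at 500 per well and grown overnight at 37 °C. Treated with 3-fold dilutions of sotorasib, test agent, or both. Confluency imaged every 4 h for 7 days on IncuCyte S3. Synergy scored as Bliss/Lowe consensus, >10 taken as synergy.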

Molecules are shown by their SMILES.

With `C=CC(=O)N1CCN(c2nc(=O)n(-c3c(C)ccnc3C(C)C)c3nc(-c4c(O)cccc4F)c(F)cc23)[C@@H](C)C1`, the Activity result is “Active; Minimal Inhibition Observed”.
